Results from ChEMBL document CHEMBL4402584, “Lead Optimization of Phthalazinone Phosphodiesterase Inhibitors as Novel Antitrypanosomal Compounds” (J Med Chem, 2020).

Key:
[1] = Cytotoxicity against human MRC5 SV2 cells assessed as reduction in cell viability incubated for 72 hrs by resazurin dye based fluorimetric assay; conditions: MRC-5 SV2, 72 h
In short: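 MRC-5 SV2 fibroblasts grown in Earl's MEM with 5% FBSi, L-glutamine and bicarbonate; 1×10^4 cells/well treated 72 h at 37 °C, 5% CO2; resazurin viability read fluorimetrically (ex 550, em 590 nm). Five 4-fold dilutions from a 64 µM top concentration; IC50 derived from % viability reduction vs untreated wells; tamoxifen as reference.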

Trypanosoma brucei = assay: Antitrypanosomal activity against Trypanosoma brucei Squib 427 assessed as reduction in parasite growth incubated for 72 hrs by resazurin dye based fluorimetric analysis; assay type: functional, organism-based; conditions: Squib 427, 72 h
[2] = target: 3',5'-cyclic-AMP phosphodiesterase 4D (Homo sapiens, UniProt Q08499); assay: Inhibition of human PDE4D2 expressed in Escherichia coli BL21 (DE3) using cAMP as substrate by PDELight HTS cAMP phosphodiesterase Kit based
3',5'-cyclic-AMP phosphodiesterase 4D, sequence (Q08499 whole entry, the tested form may be a part): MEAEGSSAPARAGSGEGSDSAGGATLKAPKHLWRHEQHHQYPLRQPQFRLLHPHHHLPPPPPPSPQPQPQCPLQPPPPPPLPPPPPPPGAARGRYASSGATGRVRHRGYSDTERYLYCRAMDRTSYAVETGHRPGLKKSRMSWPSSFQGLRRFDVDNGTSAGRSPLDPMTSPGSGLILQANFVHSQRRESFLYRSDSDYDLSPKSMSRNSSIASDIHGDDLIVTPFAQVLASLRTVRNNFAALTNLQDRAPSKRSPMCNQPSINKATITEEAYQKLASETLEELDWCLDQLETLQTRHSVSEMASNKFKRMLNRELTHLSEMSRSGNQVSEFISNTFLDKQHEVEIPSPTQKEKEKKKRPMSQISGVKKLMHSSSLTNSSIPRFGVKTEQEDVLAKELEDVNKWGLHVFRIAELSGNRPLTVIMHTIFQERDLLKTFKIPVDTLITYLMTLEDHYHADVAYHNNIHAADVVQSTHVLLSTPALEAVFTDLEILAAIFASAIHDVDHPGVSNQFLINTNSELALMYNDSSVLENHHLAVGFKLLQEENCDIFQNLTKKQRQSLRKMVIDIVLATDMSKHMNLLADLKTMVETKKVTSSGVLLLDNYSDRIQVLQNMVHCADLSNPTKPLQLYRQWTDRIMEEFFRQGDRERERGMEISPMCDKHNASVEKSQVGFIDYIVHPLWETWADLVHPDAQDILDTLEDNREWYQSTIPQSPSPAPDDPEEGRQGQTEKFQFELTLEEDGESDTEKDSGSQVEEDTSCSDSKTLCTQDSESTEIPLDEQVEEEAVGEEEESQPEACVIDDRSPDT
In short: (§1)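 Recombinant catalytic domains, His-tag purified, then ion exchange and size exclusion, were tested with the PDELight HTS cAMP kit in stimulation buffer (50 mM Hepes, 100 mM NaCl, 10 mM MgCl2, 0.5 mM EDTA, 0.05 mg/ml BSA, pH 7.5). Dose-response curves gave Ki, expressed as pKi = −log10(Ki ÷ 1000000).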

[3] = target: T1, Class 1 phosphodiesterase PDEB1 (Trypanosoma brucei, UniProt Q8WQX9); assay: Inhibition of Trypanosoma brucei PDEB1 (565 to 918 residues) expressed in Escherichia coli BL21 (DE3) using cAMP as substrate by PDELight HTS cAMP phosphodiesterase Kit based; in short: as §1
T1 sequence (Q8WQX9 whole entry): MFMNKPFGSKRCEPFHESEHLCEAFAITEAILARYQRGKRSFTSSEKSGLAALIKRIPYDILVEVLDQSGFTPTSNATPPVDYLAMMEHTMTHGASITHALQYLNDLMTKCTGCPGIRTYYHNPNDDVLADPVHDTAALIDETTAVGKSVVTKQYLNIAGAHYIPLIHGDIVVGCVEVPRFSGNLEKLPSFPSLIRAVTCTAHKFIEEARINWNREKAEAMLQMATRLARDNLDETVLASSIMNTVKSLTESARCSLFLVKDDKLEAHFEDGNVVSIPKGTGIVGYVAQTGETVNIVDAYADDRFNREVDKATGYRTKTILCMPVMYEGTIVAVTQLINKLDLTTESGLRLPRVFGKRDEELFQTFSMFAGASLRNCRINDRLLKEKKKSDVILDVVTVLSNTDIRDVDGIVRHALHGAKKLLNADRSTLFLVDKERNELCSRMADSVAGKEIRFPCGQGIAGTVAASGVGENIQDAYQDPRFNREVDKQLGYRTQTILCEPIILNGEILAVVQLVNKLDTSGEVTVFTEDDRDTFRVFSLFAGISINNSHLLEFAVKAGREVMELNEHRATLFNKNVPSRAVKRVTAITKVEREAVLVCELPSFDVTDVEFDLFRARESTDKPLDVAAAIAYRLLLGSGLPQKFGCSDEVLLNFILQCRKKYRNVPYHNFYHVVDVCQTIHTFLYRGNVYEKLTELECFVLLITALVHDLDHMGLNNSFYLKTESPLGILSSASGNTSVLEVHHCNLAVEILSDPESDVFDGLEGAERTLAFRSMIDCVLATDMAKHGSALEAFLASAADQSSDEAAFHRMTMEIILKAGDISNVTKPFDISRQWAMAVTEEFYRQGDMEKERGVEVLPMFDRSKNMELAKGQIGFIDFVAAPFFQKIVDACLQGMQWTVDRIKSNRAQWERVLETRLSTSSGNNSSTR

[4] = Metabolic stability in human microsomes assessed as compound remaining at 5 uM incubated for 30 mins by UPLC-MS/MS analysis; assay type: ADME, Microsome; conditions: 0.5 h, 5 µM
In short: (§2)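 Compound at 5 µM incubated with 0.5 mg/mL male liver microsomes in potassium phosphate buffer, started with 1 mM NADPH (CYP phase I). Aliquots quenched in cold acetonitrile containing tolbutamide, centrifuged at 4 °C, supernatant analysed by LC-MS. Results given as % parent remaining relative to time 0; mean of at least two experiments; diclofenac as control.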

[5] = Metabolic stability in mouse microsomes assessed as compound remaining at 5 uM incubated for 30 mins by UPLC-MS/MS analysis; assay type: ADME, Microsome; conditions: 0.5 h, 5 µM; in short: as §2

Row | IC50 (Trypanosoma brucei) [µM] | Ki [2] [µM] | Ki [3] [µM] | Stability [4] | Stability [5] | SMILES | IC50 [1] [µM]
1 | 7.59 |  | > 6.92 | Stable | Stable | O=C(CN1C(=O)CC2(CCCCC2)CC1=O)N1CCC(N2N=C(c3ccc(F)c(F)c3)[C@H]3CCCC[C@H]3C2=O)CC1 | 64.6
2 | 2.51 | 0.000676 | 0.17 |  |  | COc1ccc(C2=NN(C3CN(C(=O)CN4C(=O)CC5(CCCC5)CC4=O)C3)C(=O)[C@@H]3CC=CC[C@H]23)cc1OC | 64.6
3 | 64.6 | 0.00012 | 0.0776 |  |  | CC1(C)CC(=O)N(CC(=O)N2CCC(N3N=C(c4ccc(F)cc4)[C@H]4CC=CC[C@H]4C3=O)CC2)C(=O)C1 (relative stereo) | 29.5
4 | 7.59 | 0.00162 | 0.776 |  |  | O=C(CN1C(=O)CC2(CCCCC2)CC1=O)N1CCC(N2N=C(c3ccc(OC(F)F)c(OC(F)F)c3)[C@H]3CC=CC[C@H]3C2=O)CC1 | 64.6
5 | 1 | 0.000302 | 0.407 |  |  | CC1(C)CC(=O)N(CC(=O)N2CCC(N3N=C(c4ccc(OC(F)F)c(OC(F)F)c4)[C@H]4CC=CC[C@H]4C3=O)CC2)C(=O)C1 | 64.6
6 | 10.2 |  | > 9.55 |  |  | O=C(CN1C(=O)CC2(CCCCC2)CC1=O)N1CCC(N2N=C(c3ccc(F)cc3)[C@H]3CC=CC[C@H]3C2=O)CC1 (relative stereo) | 64.6
7 | 1.82 | 0.00017 | 0.0759 |  |  | COc1ccc(C2=NN(C3CCN(C(=O)CN4C(=O)CC(C)C4=O)CC3)C(=O)[C@@H]3CC=CC[C@H]23)cc1OC (stereo not given in full) | 64.6
8 | 1.82 | 0.000389 | 0.102 |  |  | COc1ccc(C2=NN(C3CN(C(=O)CN4C(=O)CC(C)(C)CC4=O)C3)C(=O)[C@@H]3CC=CC[C@H]23)cc1OC | 64.6
9 | 45.7 |  | > 22.4 |  |  | CC1(C)CC(=O)N(CC(=O)N2CCC(N3N=C(c4ccc(F)c(F)c4)[C@H]4CCCC[C@H]4C3=O)CC2)C(=O)C1 | 42.7
10 | 47.9 |  | > 9.77 |  |  | CC1(C)CC(=O)N(CC(=O)N2CCC(N3N=C(c4ccc(F)c(F)c4)[C@H]4CC=CC[C@H]4C3=O)CC2)C(=O)C1 (relative stereo) | 30.9
11 | 32.4 |  | > 16.6 |  |  | O=C(CN1C(=O)CC2(CCCC2)CC1=O)N1CCC(N2N=C(c3ccc(F)cc3)[C@H]3CC=CC[C@H]3C2=O)CC1 (relative stereo) | 40.7
12 |  |  | > 9.77 |  |  | COc1ccc(C2=NN(C3CCN(C(=O)CN4C(=O)CC5(CCCCC5)CC4=O)CC3)C(=O)[C@@H]3CCCC[C@H]23)cc1OC | 8.51
13 | 64.6 | 0.000316 | 0.0977 |  |  | COc1ccc(C2=NN(C3CCN(C(=O)CN4C(=O)CC(Cc5ccccc5)C4=O)CC3)C(=O)[C@@H]3CC=CC[C@H]23)cc1OC (stereo not given in full) | 64.6
14 | 3.63 | 0.000513 | 0.257 |  |  | COc1ccc(C2=NN(C3CCN(c4ccnc(N)n4)CC3)C(=O)[C@@H]3CC=CC[C@H]23)cc1OC | 3.89
15 | 3.39 |  | > 1.66 |  |  | O=C1[C@@H]2CC=CC[C@@H]2C(c2ccc(OC(F)F)c(O)c2)=NN1C1CCN(c2ncnc3ccsc23)CC1 | 64.6

More lines, now with the values behind:

Row | SMILES | IC50 (Trypanosoma brucei) [µM] | Ki [2] [µM] | Ki [3] [µM] | Stability [4] | Stability [5] | IC50 [1] [µM]
16 | COc1ccc(C2=NN(C3CN(c4ncnc5ccsc45)C3)C(=O)[C@@H]3CC=CC[C@H]23)cc1OC | 15.1 | 0.000562 | 0.288 |  |  | 64.6
17 | COc1ccc(C2=NN(C3CCN(c4ncnc5ccccc45)CC3)C(=O)[C@@H]3CC=CC[C@H]23)cc1OC | 0.263 | 0.000224 | 0.646 |  |  | 3.02
18 | Nc1nc(N2CCC(N3N=C(c4ccc(F)c(F)c4)[C@H]4CC=CC[C@H]4C3=O)CC2)c2ccsc2n1 (relative stereo) | 1.91 |  | > 8.32 | Stable | Stable | 64.6
19 | COc1ccc(-c2nn(C3CCNCC3)c(=O)n3ccnc23)cc1OC | 32.4 |  | > 31.6 |  |  | 64.6
20 | COc1ccc(C2=NN(C3CN(c4nc(N)nc5sccc45)C3)C(=O)[C@@H]3CC=CC[C@H]23)cc1OC | 7.76 | 0.00117 | 0.275 |  |  | 64.6
21 | COc1ccc(C2=NN(C3CCN(c4nc(N)nc5[nH]cnc45)CC3)C(=O)[C@@H]3CC=CC[C@H]23)cc1OC | 1.7 | 0.000871 | 0.105 |  |  | 17.8
22 | COc1ccc(-c2n[nH]c(=O)n3ccnc23)cc1OC | 64.6 |  | > 31.6 |  |  | 64.6
23 | COc1ccc(C2=NN(C3CCN(c4nc(N)nc5sccc45)CC3)C(=O)[C@@H]3CC=CC[C@H]23)cc1OC | 0.468 | 0.000355 | 0.0427 |  |  | 64.6
24 | COc1ccc(C2=NN(C3CCN(c4nc(N)c5ccccc5n4)CC3)C(=O)[C@@H]3CC=CC[C@H]23)cc1OC | 0.871 | 0.00245 | 0.646 |  |  | 7.41
25 | O=C1[C@@H]2CC=CC[C@@H]2C(c2ccc(O)c(O)c2)=NN1C1CCN(c2ncnc3ccsc23)CC1 | 5.13 | 0.0631 | 0.891 |  |  | 25.1
26 | COc1ccc(-c2nn(C3CCN(c4nc(N)nc5sccc45)CC3)c(=O)n3ccnc23)cc1OC | 64.6 |  | > 18.2 |  |  | 64.6
27 | COc1ccc(C2=NN(C3CCN(c4ncc5sccc5n4)CC3)C(=O)[C@@H]3CC=CC[C@H]23)cc1OC | 2.29 | 0.00257 | 0.692 |  |  | 64.6
28 | COc1ccc(C2=NN(C3CCN(c4nccc(N)n4)CC3)C(=O)[C@@H]3CC=CC[C@H]23)cc1OC | 1.86 | 0.000316 | 0.11 |  |  | 17.4
29 | COc1ccc(C2=NN(C3CCN(c4nc(N)nc5sccc45)CC3)C(=O)[C@@H]3CC=CC[C@H]23)cc1Cl | 2 | 0.0302 | 0.832 |  |  | 64.6
30 | COc1ccc(-c2ccc(=O)n(C3CCN(c4nc(N)nc5sccc45)CC3)n2)cc1OC | 7.76 |  | > 3.72 |  |  | 11.2
31 | COc1ccc(C2=NN(C3CCN(c4ncnc5ccsc45)CC3)C(=O)[C@@H]3CC=CC[C@H]23)cc1OC | 0.372 | 0.000234 | 0.0661 |  |  | 7.24
32 | COc1ccc(C2=NN(C3CCN(c4nc(N)nc5ccccc45)CC3)C(=O)[C@@H]3CC=CC[C@H]23)cc1OC | 0.813 | 0.000155 | 0.0245 |  |  | 7.76
33 | COc1ccc(C2=NN(C3CCN(c4ncc5ccccc5n4)CC3)C(=O)[C@@H]3CC=CC[C@H]23)cc1OC | 1.7 | 0.000589 | 0.646 |  |  | 64.6
34 | COc1ccc(C2=NN(C3CCN(c4nc(N)nc5sccc45)CC3)C(=O)[C@@H]3CCCC[C@H]23)cc1OC | 0.955 | 0.000661 | 0.0933 |  |  | 28.8
35 | COc1ccc(C2=NN(C3CCN(c4ncnc5ccsc45)CC3)C(=O)C2(C)C)cc1OC | 32.4 |  | > 2.04 |  |  | 25.1
